Experimental data pooled from the literature.
Compare with care: the assays were run in different laboratories.
ADRB2: Beta-2 adrenergic receptor (ADRB2, Homo sapiens, UniProt P07550)

| SMILES | target | observed | action | technique | setting | endpoint | value |
| --- | --- | --- | --- | --- | --- | --- | --- |
| CC(Cc1ccc2c(c1)OCO2)NCC(O)c1ccc(O)c(O)c1 (stereo not drawn) | ADRB2 | β-arrestin recruitment | agonist |  |  | EC50 | 0.00631 µM |
| CCC1(COCc2ccccc2F)CCC(C)(C)O1 (stereo not drawn) | ADRB2 | calcium signal | agonist | fluorescence |  | EC50 | 17 µM |
| CN1CCC(=C2c3ccccc3CCc3sccc32)CC1 | ADRB2 | ligand displacement |  | radioligand |  | IC50 | 5.8 µM |
| CC(N)Cc1c[nH]c2ccc(OCc3cccs3)cc12 (stereo not drawn) | ADRB2 | ligand displacement |  | radioligand | cell membranes | IC50 | 9.42 µM |
| C[C@H](N)Cn1ncc2ccc3c(c21)CCCO3 | ADRB2 | cAMP | agonist |  |  | EC50 | > 100 µM |
| NCC(O)c1ccc(O)c(O)c1F (stereo not drawn) | Beta-2 adrenergic receptor (ADRB2, Homo sapiens, UniProt P07550, N293A) | ligand displacement |  | radioligand | cell membranes | Ki | 319 µM |
| COc1ccc(OC)c(C(O)C(C)N)c1 (stereo not drawn) | ADRB2 | ligand displacement |  | radioligand | cell membranes | IC50 | 12.3 µM |
| CCOc1ccccc1OCCN[C@H](C)Cc1ccc(OC)c(S(N)(=O)=O)c1 | ADRB2 | ligand displacement |  | radioligand |  | IC50 | 2.2 µM |
| NCC(O)c1cc(O)c(O)cc1F (stereo not drawn) | Beta-2 adrenergic receptor (ADRB2, Homo sapiens, UniProt P07550, N293Q) | ligand displacement |  | radioligand | cell membranes | Ki | 3330 µM |
